In ChEMBL document CHEMBL1145038 (J Med Chem, 2003):

Assays:
Histamine H3 receptor [1] = target: T1, Histamine H3 receptor (Rattus norvegicus, UniProt Q9QYN8); assay: Affinity against rat Histamine H3 receptor using [3H]N-alpha-methyl histamine
Method in brief: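 Male Sprague–Dawley rat brain homogenate without cerebellum (800 μg) incubated 1 h at 25 °C in 50 mM Na₂HPO₄/KH₂PO₄, pH 7.5, with 0.25 nM [³H]Nα-methylhistamine. Filtered on GF/B, scintillation counted. Nonspecific binding with 10 μM thioperamide. IC50 by log probit; Ki = IC50/(1+L/Ka), Ka from Rosenthal analysis of saturation at 0.1–3.0 nM. Mean ± SE.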

Histamine H3 receptor [2] = target: T1, Histamine H3 receptor; assay: Inhibition of rat Histamine H3 receptor using [3H]N-alpha-methyl histamine
Method in brief: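 Male Sprague–Dawley rat brain (minus cerebellum) homogenate, 800 μg, incubated 1 h at 25 °C in 50 mM Na2HPO4/KH2PO4 pH 7.5 with 0.25 nM radioligand. Bound ligand separated on GF/B filters and counted by scintillation; nonspecific binding taken with 10 μM thioperamide. […] Mean ± SE.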

Histamine H3 receptor [3] = target: T2, Histamine H3 receptor (Homo sapiens, UniProt Q9Y5N1); assay: Inhibition of human Histamine H3 receptor
Histamine H4 receptor = Histamine H4 receptor (Homo sapiens, UniProt Q9H3N8); assay: Inhibition of human Histamine H4 receptor
Histamine H3 receptor [4] = target: T2, Histamine H3 receptor; assay: Inhibition of human H3-receptor using [3H]N-alpha-methyl histamine
Method in brief: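 Membrane fractions from stably transfected CHO cells expressing human H3 receptor; radioligand displacement binding.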

T1 sequence (Q9QYN8 whole entry): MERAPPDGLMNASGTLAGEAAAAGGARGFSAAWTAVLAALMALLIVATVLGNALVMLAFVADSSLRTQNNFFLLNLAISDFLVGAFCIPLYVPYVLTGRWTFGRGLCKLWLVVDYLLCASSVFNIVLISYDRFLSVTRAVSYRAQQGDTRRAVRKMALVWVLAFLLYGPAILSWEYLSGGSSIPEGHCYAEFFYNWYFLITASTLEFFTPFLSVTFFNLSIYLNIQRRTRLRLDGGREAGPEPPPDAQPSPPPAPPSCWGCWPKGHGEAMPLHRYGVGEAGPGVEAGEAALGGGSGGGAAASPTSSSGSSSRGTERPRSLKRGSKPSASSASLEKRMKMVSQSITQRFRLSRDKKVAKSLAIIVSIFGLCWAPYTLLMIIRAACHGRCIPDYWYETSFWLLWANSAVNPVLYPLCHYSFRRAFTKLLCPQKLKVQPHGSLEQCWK
T2 sequence (Q9Y5N1 whole entry): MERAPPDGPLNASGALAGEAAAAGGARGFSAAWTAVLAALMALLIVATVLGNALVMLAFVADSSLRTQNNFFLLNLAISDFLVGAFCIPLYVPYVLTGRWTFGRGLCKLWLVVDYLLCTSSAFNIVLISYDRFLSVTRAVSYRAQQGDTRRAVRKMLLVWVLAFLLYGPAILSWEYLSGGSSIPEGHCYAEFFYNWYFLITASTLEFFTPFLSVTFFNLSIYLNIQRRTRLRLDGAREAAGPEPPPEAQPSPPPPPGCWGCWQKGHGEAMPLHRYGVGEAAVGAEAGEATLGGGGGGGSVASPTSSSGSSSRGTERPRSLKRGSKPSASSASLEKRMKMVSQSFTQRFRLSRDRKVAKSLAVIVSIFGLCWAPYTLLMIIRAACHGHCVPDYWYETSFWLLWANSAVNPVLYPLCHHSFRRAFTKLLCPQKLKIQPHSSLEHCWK
Chain of Histamine H4 receptor (Q9H3N8 whole entry): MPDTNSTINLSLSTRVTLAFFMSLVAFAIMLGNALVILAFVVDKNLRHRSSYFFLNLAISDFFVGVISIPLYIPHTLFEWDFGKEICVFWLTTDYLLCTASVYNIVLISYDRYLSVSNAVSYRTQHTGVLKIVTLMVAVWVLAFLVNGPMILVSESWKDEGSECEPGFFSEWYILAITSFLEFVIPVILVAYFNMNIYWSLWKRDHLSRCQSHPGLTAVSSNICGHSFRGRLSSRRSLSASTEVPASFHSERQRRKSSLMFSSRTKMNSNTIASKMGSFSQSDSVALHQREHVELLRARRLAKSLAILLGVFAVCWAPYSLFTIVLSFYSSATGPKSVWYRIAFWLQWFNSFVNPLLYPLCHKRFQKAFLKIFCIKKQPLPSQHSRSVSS

## NC[C@H]1C[C@H]1c1cnc[nH]1
Histamine H3 receptor [1]
  Ki: 0.0647 µM

## S=C(NC1CCCCC1)N1CCC(c2cnc[nH]2)CC1 [THIOPERAMIDE]
Histamine H3 receptor [2]
  Ki: 0.00265 µM

## N=C(N)SCCc1cnc[nH]1 [IMETIT]
Histamine H3 receptor [3]
  EC50: 0.0019 µM
Histamine H4 receptor
  EC50: 0.051 µM

## N[C@H]1C[C@@H]1c1c[nH]cn1 [VUF-5297]
Histamine H3 receptor [3]
  EC50: 0.042 µM
Histamine H3 receptor [1]
  Ki: 0.0043 µM

## NCC[C@@H]1C[C@@H]1c1cnc[nH]1
Histamine H3 receptor [3]
  EC50: 0.01 µM
Histamine H3 receptor [1]
  Ki: 0.00131 µM

## N[C@H]1C[C@H]1c1c[nH]cn1
Histamine H3 receptor [1]
  Ki: 1.38 µM

## NCC[C@H]1C[C@H]1c1cnc[nH]1
Histamine H3 receptor [3]
  EC50: 1.41 µM
Histamine H3 receptor [1]
  Ki: 0.00478 µM

## N[C@@H]1C[C@H]1c1cnc[nH]1 [VUF-5296]
Histamine H3 receptor [3]
  EC50: 0.724 µM
Histamine H3 receptor [1]
  Ki: 0.0422 µM

## NC[C@@H]1C[C@H]1c1c[nH]cn1
Histamine H3 receptor [1]
  Ki: 0.0226 µM

## NC[C@@H]1C[C@@H]1c1cnc[nH]1
Histamine H3 receptor [3]
  EC50: 0.096 µM
Histamine H3 receptor [1]
  Ki: 0.0025 µM

## N[C@@H]1C[C@@H]1c1c[nH]cn1
Histamine H3 receptor [4]
  EC50: 2.33 µM
Histamine H3 receptor [1]
  Ki: 0.0912 µM

## NC[C@H]1C[C@@H]1c1cnc[nH]1
Histamine H3 receptor [1]
  Ki: 0.0101 µM
